This passage reports inhibition and fold change (FC) results from ChEMBL document CHEMBL5653631, “A Potent and Selective ULK1 Inhibitor Suppresses Autophagy and Sensitizes Cancer Cells to Nutrient Stress” (iScience, 2018).

Usually inhibition stands for the share of the control response that was lost under treatment.

The structures appear in SMILES notation.

For assay [1], the target named is RAC-beta serine/threonine-protein kinase (Homo sapiens) (UniProt P31751). The assay is described as follows: Inhibition of human recombinant AKT2 at 15 nM in presence of ATP by radiometric assay relative to control. The procedure, abridged: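 Panel of 327 recombinant human kinases in radiometric activity assays, each screened in duplicate at a single inhibitor concentration; percent activity remaining relative to vehicle control, percent inhibition taken as 100 minus activity remaining.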

Assay [2] concerns the target Mitogen-activated protein kinase 14 (Homo sapiens) (UniProt Q16539). In words: Inhibition of human recombinant p38alpha at 15 nM in presence of ATP by radiometric assay relative to control.
The target in assay [3] is Homeodomain-interacting protein kinase 2 (Homo sapiens) (UniProt Q9H2X6). The assay is described as follows: Inhibition of human recombinant HIPK2 at 15 nM related to control ULK1.
In assay [4] the target is Mitogen-activated protein kinase kinase kinase 9 (Homo sapiens) (UniProt P80192). In words: Inhibition of human recombinant MLK1 at 15 nM related to control ULK1.
The target in assay [5] is T1, Serine/threonine-protein kinase Chk1 (Homo sapiens) (UniProt O14757).
T1 sequence (whole entry): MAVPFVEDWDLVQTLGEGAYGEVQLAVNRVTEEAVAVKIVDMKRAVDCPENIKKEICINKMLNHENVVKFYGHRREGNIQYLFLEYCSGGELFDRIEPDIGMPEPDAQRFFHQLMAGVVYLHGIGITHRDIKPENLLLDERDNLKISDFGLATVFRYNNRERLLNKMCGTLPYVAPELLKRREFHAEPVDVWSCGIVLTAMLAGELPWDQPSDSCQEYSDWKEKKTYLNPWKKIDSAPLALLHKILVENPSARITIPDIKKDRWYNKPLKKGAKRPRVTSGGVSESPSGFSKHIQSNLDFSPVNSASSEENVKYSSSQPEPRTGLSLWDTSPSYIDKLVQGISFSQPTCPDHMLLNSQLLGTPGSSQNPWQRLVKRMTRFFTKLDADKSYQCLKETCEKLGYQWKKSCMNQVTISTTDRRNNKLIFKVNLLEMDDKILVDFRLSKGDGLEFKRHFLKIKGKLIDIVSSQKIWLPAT
In words: Inhibition of human recombinant CHK1 at 40 nM in presence of ATP by radiometric assay relative to control.

Assay [6] concerns the target LIM domain kinase 1 (Homo sapiens) (UniProt P53667). The assay is described as follows: Inhibition of human recombinant LIMK1 at 40 nM in presence of ATP by radiometric assay relative to control.
Assay [7] concerns the target T2, Testis-specific serine/threonine-protein kinase 1 (Homo sapiens) (UniProt Q9BXA7).
T2 sequence (whole entry): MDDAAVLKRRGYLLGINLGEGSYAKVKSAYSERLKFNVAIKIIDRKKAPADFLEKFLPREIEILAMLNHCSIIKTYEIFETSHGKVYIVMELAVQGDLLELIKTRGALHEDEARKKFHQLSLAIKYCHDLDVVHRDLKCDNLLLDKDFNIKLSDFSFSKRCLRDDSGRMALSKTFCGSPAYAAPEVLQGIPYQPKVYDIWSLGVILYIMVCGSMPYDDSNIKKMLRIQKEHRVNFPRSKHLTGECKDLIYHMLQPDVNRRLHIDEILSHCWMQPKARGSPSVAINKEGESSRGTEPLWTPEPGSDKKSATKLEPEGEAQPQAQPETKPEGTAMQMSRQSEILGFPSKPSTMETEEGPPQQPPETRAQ
In words: Inhibition of human recombinant TSSK1 at 40 nM in presence of ATP by radiometric assay relative to control.

Assay [8] addresses Tyrosine-protein kinase FRK (Homo sapiens) (UniProt P42685). In words: Inhibition of human recombinant FRK at 40 nM related to control ULK1.
Assay [9] addresses T3, Activin receptor type-1 (Homo sapiens) (UniProt Q04771).
T3 sequence (whole entry): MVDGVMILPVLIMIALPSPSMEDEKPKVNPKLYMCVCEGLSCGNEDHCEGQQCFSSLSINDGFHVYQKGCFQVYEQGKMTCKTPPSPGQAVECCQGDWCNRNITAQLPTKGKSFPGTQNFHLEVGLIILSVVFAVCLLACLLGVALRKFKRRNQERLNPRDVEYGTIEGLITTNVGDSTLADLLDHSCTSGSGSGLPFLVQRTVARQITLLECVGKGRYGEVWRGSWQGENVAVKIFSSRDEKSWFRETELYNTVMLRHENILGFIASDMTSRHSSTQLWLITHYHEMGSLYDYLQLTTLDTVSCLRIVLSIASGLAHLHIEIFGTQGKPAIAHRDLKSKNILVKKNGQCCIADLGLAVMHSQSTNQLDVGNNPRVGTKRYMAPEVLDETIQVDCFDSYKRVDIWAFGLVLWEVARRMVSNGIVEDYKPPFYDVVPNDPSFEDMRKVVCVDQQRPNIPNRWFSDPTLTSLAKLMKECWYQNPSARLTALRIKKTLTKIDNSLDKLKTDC
The assay is described as follows: Inhibition of human recombinant ALK2 at 500 nM in presence of ATP by radiometric assay relative to control. In outline: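 Panel of 327 recombinant human kinases, each assayed in vitro by radiometric activity assay in duplicate at a single inhibitor concentration per compound, chosen with reference to its ULK1 inhibition. Activity remaining was expressed as percent of vehicle control, and percent inhibition was calculated as 100 minus percent activity remaining.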

For assay [10], the target named is Protein kinase C alpha type (Homo sapiens) (UniProt P17252). In words: Inhibition of human recombinant PKCa at 500 nM in presence of ATP by radiometric assay relative to control.
For assay [11], the target named is Protein kinase C delta type (Homo sapiens) (UniProt Q05655). In words: Inhibition of human recombinant PKCd at 500 nM in presence of ATP by radiometric assay relative to control.
Assay [12] deals with T4, Serine/threonine-protein kinase Sgk2 (Homo sapiens) (UniProt Q9HBY8).
T4 sequence (whole entry): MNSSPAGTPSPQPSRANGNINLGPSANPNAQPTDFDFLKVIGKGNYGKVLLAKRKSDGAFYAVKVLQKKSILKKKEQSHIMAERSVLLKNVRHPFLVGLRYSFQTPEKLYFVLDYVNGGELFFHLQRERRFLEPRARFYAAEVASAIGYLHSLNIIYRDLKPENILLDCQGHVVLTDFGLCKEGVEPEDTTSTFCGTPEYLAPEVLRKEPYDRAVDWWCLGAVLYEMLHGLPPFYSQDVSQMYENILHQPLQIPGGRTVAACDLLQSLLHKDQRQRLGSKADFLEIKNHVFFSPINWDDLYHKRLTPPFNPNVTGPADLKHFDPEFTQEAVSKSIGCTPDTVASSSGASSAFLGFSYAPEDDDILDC
In words: Inhibition of human recombinant SGK2 at 500 nM in presence of ATP by radiometric assay relative to control.

For assay [13], the target named is Receptor-type tyrosine-protein kinase FLT3 (Homo sapiens) (UniProt P36888). In words: Inhibition of human recombinant FLT3 at 500 nM related to control ULK1.
Assay [14] concerns the target Serine/threonine-protein kinase PAK 3 (Homo sapiens) (UniProt O75914). The assay is described as follows: Inhibition of human recombinant PAK3 at 500 nM related to control ULK1.
Assay [15] addresses Platelet-derived growth factor receptor alpha (Homo sapiens) (UniProt P16234). The assay is described as follows: Inhibition of human recombinant PDGFRa at 500 nM related to control ULK1.

Sequence of LIM domain kinase 1 (Homo sapiens) (P53667 whole entry, looked up, the tested form may be a part): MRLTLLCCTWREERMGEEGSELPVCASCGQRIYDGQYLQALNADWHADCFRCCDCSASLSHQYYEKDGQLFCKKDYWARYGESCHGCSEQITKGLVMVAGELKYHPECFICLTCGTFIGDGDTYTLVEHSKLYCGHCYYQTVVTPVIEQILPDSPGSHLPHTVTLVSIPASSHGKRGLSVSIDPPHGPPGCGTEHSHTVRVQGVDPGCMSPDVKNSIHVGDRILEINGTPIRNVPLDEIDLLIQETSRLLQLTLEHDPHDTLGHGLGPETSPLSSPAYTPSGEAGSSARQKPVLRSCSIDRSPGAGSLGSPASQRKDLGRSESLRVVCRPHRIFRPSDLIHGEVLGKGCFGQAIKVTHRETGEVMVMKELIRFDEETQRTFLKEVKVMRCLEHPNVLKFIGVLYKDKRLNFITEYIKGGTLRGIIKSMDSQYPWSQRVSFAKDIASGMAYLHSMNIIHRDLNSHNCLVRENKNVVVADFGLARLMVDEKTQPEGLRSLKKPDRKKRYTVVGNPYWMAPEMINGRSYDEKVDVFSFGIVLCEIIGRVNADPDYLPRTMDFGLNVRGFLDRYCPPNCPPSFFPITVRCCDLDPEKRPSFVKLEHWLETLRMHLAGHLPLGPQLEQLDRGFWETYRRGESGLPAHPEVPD
Sequence of Protein kinase C delta type (Homo sapiens) (Q05655 whole entry, looked up): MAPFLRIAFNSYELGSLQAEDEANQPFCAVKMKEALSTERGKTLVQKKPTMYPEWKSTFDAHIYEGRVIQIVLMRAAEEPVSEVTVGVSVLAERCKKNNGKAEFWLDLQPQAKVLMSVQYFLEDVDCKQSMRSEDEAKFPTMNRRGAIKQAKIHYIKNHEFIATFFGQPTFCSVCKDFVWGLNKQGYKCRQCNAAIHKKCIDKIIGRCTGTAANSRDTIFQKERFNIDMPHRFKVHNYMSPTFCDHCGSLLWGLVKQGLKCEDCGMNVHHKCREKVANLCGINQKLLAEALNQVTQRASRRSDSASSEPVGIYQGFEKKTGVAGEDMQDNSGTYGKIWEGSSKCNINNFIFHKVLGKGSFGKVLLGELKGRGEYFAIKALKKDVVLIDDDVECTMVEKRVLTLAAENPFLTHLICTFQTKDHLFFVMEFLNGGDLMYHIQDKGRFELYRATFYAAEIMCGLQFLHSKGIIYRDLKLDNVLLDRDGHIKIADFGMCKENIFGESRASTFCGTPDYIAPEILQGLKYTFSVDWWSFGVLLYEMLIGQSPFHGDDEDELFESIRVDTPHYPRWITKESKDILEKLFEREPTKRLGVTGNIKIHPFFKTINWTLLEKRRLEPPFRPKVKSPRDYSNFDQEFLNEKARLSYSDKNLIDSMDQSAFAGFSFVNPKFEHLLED
Sequence of RAC-beta serine/threonine-protein kinase (Homo sapiens) (P31751 whole entry): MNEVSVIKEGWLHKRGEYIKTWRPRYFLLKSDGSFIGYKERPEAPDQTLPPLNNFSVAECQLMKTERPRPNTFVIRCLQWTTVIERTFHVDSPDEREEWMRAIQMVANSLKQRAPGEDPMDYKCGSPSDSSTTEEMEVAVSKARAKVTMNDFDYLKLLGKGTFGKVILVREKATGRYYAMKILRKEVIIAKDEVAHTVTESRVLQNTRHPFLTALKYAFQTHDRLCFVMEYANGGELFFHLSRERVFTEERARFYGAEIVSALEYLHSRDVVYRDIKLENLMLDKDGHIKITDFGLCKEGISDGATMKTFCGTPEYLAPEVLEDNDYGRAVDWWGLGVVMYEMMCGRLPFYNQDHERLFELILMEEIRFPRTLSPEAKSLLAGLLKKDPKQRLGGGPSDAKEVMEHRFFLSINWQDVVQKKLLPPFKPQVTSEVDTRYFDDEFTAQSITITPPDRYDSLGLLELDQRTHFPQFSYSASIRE
Sequence of Homeodomain-interacting protein kinase 2 (Homo sapiens) (Q9H2X6 whole entry, looked up): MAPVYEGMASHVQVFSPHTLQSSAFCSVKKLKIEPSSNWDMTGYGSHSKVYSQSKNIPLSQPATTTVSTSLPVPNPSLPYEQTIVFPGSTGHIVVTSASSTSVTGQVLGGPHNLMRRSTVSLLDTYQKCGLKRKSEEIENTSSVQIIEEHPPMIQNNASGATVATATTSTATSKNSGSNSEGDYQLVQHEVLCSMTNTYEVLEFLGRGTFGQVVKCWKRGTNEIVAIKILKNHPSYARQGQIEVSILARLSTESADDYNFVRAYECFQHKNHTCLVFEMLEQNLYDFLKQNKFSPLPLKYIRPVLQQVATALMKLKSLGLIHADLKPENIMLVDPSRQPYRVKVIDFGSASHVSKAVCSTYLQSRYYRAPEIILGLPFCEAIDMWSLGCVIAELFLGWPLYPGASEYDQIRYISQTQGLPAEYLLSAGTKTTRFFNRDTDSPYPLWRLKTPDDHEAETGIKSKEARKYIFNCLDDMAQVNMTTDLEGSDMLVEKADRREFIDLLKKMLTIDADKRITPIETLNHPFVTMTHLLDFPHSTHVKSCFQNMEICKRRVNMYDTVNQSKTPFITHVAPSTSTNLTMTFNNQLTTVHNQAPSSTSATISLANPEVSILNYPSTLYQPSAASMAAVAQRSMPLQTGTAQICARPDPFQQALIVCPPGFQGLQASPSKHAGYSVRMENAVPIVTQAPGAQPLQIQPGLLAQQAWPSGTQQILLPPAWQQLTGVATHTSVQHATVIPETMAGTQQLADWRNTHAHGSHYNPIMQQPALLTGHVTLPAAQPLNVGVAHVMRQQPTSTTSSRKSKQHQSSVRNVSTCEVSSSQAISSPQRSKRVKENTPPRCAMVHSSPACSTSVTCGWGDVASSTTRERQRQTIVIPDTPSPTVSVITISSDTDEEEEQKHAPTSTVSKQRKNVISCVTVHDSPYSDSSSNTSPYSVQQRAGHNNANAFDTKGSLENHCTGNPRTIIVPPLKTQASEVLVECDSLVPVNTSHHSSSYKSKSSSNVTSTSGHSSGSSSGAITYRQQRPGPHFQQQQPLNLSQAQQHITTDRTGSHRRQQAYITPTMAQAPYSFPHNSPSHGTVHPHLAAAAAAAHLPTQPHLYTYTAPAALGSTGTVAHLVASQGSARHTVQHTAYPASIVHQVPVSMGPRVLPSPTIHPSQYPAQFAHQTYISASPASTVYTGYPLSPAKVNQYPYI
Sequence of Mitogen-activated protein kinase 14 (Homo sapiens) (Q16539 whole entry): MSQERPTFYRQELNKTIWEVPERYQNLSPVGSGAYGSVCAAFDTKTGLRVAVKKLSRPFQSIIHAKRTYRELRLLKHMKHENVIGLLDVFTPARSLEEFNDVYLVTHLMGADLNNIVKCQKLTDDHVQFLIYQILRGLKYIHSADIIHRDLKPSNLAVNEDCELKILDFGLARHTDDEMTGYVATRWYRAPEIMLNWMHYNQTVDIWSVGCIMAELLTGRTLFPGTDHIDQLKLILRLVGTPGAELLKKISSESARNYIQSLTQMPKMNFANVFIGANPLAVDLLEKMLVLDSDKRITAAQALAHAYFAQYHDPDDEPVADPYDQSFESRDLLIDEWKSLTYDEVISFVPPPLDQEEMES
Sequence of Mitogen-activated protein kinase kinase kinase 9 (Homo sapiens) (P80192 whole entry, looked up): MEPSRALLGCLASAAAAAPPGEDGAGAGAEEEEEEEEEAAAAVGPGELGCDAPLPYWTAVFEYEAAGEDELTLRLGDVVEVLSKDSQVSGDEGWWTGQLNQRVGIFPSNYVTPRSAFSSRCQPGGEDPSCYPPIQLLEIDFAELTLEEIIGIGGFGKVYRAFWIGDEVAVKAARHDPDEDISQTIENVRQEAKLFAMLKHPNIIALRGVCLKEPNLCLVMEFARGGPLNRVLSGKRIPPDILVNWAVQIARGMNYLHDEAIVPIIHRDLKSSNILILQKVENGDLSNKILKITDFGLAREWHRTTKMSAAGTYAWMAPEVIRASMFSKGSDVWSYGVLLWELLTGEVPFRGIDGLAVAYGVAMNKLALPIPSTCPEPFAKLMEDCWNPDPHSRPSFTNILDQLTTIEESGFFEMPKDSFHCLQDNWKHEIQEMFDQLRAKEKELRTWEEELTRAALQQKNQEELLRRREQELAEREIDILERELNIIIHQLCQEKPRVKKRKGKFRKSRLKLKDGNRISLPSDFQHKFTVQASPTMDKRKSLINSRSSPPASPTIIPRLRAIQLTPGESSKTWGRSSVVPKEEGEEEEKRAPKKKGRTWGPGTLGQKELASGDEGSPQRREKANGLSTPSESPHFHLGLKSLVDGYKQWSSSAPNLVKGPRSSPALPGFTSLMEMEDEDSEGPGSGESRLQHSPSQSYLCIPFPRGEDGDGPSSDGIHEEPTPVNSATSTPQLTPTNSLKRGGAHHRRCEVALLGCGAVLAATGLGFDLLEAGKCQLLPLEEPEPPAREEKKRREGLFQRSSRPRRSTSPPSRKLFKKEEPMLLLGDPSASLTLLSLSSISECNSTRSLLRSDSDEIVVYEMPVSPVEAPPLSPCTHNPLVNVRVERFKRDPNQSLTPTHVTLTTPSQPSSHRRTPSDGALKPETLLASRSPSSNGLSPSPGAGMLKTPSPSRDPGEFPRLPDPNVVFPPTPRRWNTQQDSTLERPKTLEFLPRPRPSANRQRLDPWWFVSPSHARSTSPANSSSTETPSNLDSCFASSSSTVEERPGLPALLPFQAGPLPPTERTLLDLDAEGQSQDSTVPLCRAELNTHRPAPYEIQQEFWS
Sequence of Serine/threonine-protein kinase PAK 3 (Homo sapiens) (O75914 whole entry, looked up): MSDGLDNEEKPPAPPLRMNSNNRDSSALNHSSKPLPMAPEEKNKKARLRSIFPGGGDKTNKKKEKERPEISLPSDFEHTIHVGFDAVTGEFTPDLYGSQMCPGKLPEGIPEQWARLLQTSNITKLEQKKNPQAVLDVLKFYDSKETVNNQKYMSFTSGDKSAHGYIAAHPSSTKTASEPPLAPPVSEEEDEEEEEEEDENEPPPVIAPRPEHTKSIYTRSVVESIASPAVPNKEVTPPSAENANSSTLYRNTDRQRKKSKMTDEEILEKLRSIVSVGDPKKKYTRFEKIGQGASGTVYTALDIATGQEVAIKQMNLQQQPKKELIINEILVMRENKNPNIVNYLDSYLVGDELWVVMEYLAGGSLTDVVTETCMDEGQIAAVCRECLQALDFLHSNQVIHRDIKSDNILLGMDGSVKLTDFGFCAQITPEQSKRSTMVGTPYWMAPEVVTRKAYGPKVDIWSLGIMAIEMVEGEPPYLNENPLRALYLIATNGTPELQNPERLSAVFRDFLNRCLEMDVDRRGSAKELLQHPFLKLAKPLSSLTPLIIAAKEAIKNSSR

For the compound `CC(C)[C@H](NC(=O)c1cc(-c2cnn3cc(-c4ccc(OCCN5CCCCC5)cc4)cnc23)cs1)C(F)(F)F`, the inhibition in [1] worked out at 0%; in assay [2], 5%. For the same compound, the fold change (FC) in assay [3] is 0.03; in assay [4], 0.
On to `O=C(N[C@@H](C1CC1)C(F)(F)F)c1cc(-c2cnn3cc(-c4ccc(F)cc4)cnc23)cs1`, for which the inhibition in [5] was 0%; in [6], 15%; in [7], 0%. In addition, the fold change (FC) in assay [8] amounted to 0.
As for `CNC(=O)c1ccccc1Oc1nc(Nc2cc(OC)c(OC)c(OC)c2)ncc1Br`, the inhibition stood at 46% in assay [9], 0% in assay [10], 3% in assay [11] and 17% in [12]. Also, the fold change (FC) in assay [13] came out at 0.77; in assay [14], 0.12; in assay [15], 0.
